# From ChEMBL document CHEMBL1135581, “Novel selective PDE4 inhibitors. 3. In vivo antiinflammatory activity of a new series of N-substituted cis-tetra- and cis-hexahydrophthalazinones” (J Med Chem, 2002)
# Columns and labels:
# Phosphodiesterase 4 = Phosphodiesterase 4 (Homo sapiens, UniProt P27815+Q08499+Q07343+Q08493); assay: Inhibitory concentration against phosphodiesterase 4 (PDE4) in cytosol of human neutrophils; assay type: protein assay
# Mus musculus [1] = assay: Percent inhibition of arachidonic acid (AA) […], induced mouse ear edema after pretreatment at a concentration of 30 umol/kg (po); assay type: functional
# How it was run: (§1)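 Female NMRI mice, 25–32 g, n = 8 per group. Compound in water (pH 6.5–7) given by gavage at 30 μmol/kg, 1 h before 3 mg arachidonic acid in 10 μL acetone applied to the right ear.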
# [2] = Inhibition of LPS-stimulated tumor necrosis factor-alpha release by human whole blood; assay type: functional
# How it was run: (§2)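 Heparinized venous human whole blood (8 U/mL) from healthy volunteers, preincubated 15 min at 37 °C with compound (0.001–10 μM final, 0.1% DMSO). Then stimulated with LPS (1 μg/mL final) for 4 h at 37 °C. Plasma TNFα measured by nonisotopic immunoassay. IC30 from concentration–inhibition curves by nonlinear regression. Means of two independent determinations in triplicate.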
# Mus musculus [3] = assay: Percent inhibition of arachidonic acid induced mouse ear edema after 1 hr pretreatment with 30 uM/kg peroral dose; assay type: functional; how it was run: as §1
# [4] = Inhibition of N-formyl-methionyl-leucyl-phenylalanine (fMLP)-stimulated production of reactive oxygen species (ROS) in human PMNL by 35% of control; assay type: functional
# How it was run: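 PMNL isolated from citrated human blood (dextran sedimentation, ficoll, hypotonic lysis), 1.25 × 10^7 cells/mL. Buffer: HEPES saline with Mg/Ca, glucose, BSA, 10 μM luminol, 4 μM microperoxidase. […] IC35 by nonlinear regression. Two independent determinations in triplicate.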
# [5] = Inhibition of LPS-stimulated Tumor necrosis factor alpha release by human whole blood; assay type: functional; how it was run: as §2
Compound,Log IC50 (Phosphodiesterase 4),inhibition in vivo at 30 µmol/kg (Mus musculus [1]) [%],other results
COC(=O)c1ccc(CN2N=C(c3ccc(OC)c(OC)c3)C3CCCCC3C2=O)cc1 (centres undefined),-7.9,,
COc1ccc(C2=NN(C3CCCCCC3)C(=O)C3CC=CCC23)c2c1OC(C)(C)C2 (centres undefined),,54,pIC30 [2]: 7.05
COc1ccc(C2=NN(CCCCN(C)C)C(=O)C3CCCCC23)cc1OC (centres undefined),-7,,
COc1ccc(C2=NN(C3CCCCCC3)C(=O)C3CCCCC23)c2c1OC1(CCCC1)C2 (centres undefined),-9.2,29,
COc1ccc(C2=NN(CCCOc3ccccc3)C(=O)C3CCCCC23)cc1OC (centres undefined),-7.9,,
COc1ccc(C2=NN(Cc3cccc(O)c3)C(=O)C3CCCCC23)cc1OC (centres undefined),-8,,
COc1ccc(C2=NN(C3CCCC3)C(=O)C3CC=CCC23)cc1OC (centres undefined),-9.3,19,
COc1ccc(C2=NN(CCc3ccccc3)C(=O)C3CCCCC23)cc1OC (centres undefined),-7.6,,
C#CCN1N=C(c2ccc(OC)c(OC)c2)C2CCCCC2C1=O (centres undefined),-7.4,,
COc1ccc(C2=NN(CCN(C)C)C(=O)C3CCCCC23)cc1OC (centres undefined),-6.5,,
COc1ccc(C2=NN(Cc3ccc(C(=O)O)cc3)C(=O)C3CCCCC23)cc1OC (centres undefined),-7.3,27,
COc1ccc(C2=NN(c3ccccc3)C(=O)C3CCCCC23)cc1OC (centres undefined),-7.6,,
COc1ccc(C2=NN(Cc3ccccc3O)C(=O)C3CCCCC23)cc1OC (centres undefined),-8.1,,
COc1ccc(C2=NN(CCn3ccnc3)C(=O)C3CCCCC23)cc1OC (centres undefined),-6.3,,
COc1ccc(C2=NN(C3Cc4ccccc4C3)C(=O)C3CC=CCC23)cc1OC (centres undefined),-9.1,,
COc1ccc(C2=NN(C3CCSCC3)C(=O)C3CC=CCC23)cc1OC (centres undefined),-8.9,,
COc1ccc(C2=NN(CCCCCCCC(=O)O)C(=O)C3CCCCC23)cc1OC (centres undefined),-7.6,,Inhibition (Mus musculus [3]): 13%
COc1ccc(C2=NN(Cc3cccc(C(=O)O)c3)C(=O)C3CCCCC23)cc1OC (centres undefined),-7.9,18,
COc1ccc([C@]2(C#N)CC[C@@H](C(=O)O)CC2)cc1OC1CCCC1 [CILOMILAST],,33,pIC35 [4]: 7.04; pIC30 [2]: 4.89

Compound,Log IC50 (Phosphodiesterase 4),inhibition in vivo at 30 µmol/kg (Mus musculus [1]) [%],other results
COc1ccc([C@H](Cc2ccncc2)c2ccccc2)cc1OC1CCCC1 [CDP840],,48,pIC35 [4]: 7.2; pIC30 [2]: 4.82
COc1ccc(C2=NN(CC(=O)O)C(=O)C3CCCCC23)cc1OC (centres undefined),-5.7,,
COc1ccc(C2=NN(C(C)C)C(=O)C3CCCCC23)cc1OC (centres undefined),-8.6,14,
COc1ccc(C2=NN(CCO)C(=O)C3CCCCC23)cc1OC (centres undefined),-6.8,,
COc1ccc(C2=NN(C3CCOCC3)C(=O)C3CC=CCC23)cc1OC (centres undefined),-8.9,2,
COc1ccc(C2=NN(Cc3ccc(O)cc3)C(=O)C3CCCCC23)cc1OC (centres undefined),-8,,
COc1ccc(C2=NN(CC#N)C(=O)C3CCCCC23)cc1OC (centres undefined),-7.2,,
COc1ccc(C2=NN(C3CCCCCC3)C(=O)C3CCCCC23)cc1OC (centres undefined),-8.6,18,pIC30 [5]: 7.3
COc1ccc(C2=NN(C/C=C/c3ccccc3)C(=O)C3CCCCC23)cc1OC (centres undefined),-7.8,,
CCN1N=C(c2ccc(OC)c(OC)c2)C2CCCCC2C1=O (centres undefined),-7.4,,
COc1ccc([C@@H]2CNC(=O)C2)cc1OC1CCCC1 [(-)-ROLIPRAM],,,Inhibition (Mus musculus [3]): 55%
COc1ccc(C2=NN(C3CCCCCCC3)C(=O)C3CC=CCC23)cc1OC (centres undefined),-9.3,30,
COc1cc(CN2N=C(c3ccc(OC)c(OC)c3)C3CCCCC3C2=O)cc(OC)c1 (centres undefined),-7.6,,
COc1ccc(C2=NN(CC3CC3)C(=O)C3CC=CCC23)cc1OC (centres undefined),-8.1,15,
CCOC(=O)CN1N=C(c2ccc(OC)c(OC)c2)C2CCCCC2C1=O (centres undefined),-7.2,,
CCCN1N=C(c2ccc(OC)c(OC)c2)C2CCCCC2C1=O (centres undefined),-7.8,,
COc1ccc(C2=NN(CCCCCC(=O)[O-])C(=O)C3CCCCC23)cc1OC.[Na+] (centres undefined),-7.5,18,
COc1ccc(C2=NN(C3CCCCC3)C(=O)C3CC=CCC23)cc1OC (centres undefined),-9.2,13,
COc1ccc(C2=NN(Cc3cccnc3)C(=O)C3CCCCC23)cc1OC (centres undefined),-7.6,,

Compound,Log IC50 (Phosphodiesterase 4),inhibition in vivo at 30 µmol/kg (Mus musculus [1]) [%],other results
COc1ccc(C2=NN(C3C4CC5CC(C4)CC3C5)C(=O)C3CC=CCC23)cc1OC (centres undefined),-9.4,51,pIC35 [4]: 6.3; pIC30 [2]: 7.22
COc1ccc(C2=NN(CC(=O)c3ccccc3)C(=O)C3CCCCC23)cc1OC (centres undefined),-8,,
COc1ccccc1CN1N=C(c2ccc(OC)c(OC)c2)C2CCCCC2C1=O (centres undefined),-7.7,,
COc1ccc(C2=NN(C)C(=O)C3CCCCC23)cc1OC (centres undefined),-6.8,,
COc1ccc(C2=NN(CCCO)C(=O)C3CCCCC23)cc1OC (centres undefined),-7.5,,
COc1ccc(C2=NN(C3CCCCCC3)C(=O)C3CC=CCC23)cc1OC (centres undefined),,59,pIC35 [4]: 6.82; pIC30 [2]: 7.05
COc1ccc(C2=NN(Cc3ccncc3)C(=O)C3CCCCC23)cc1OC (centres undefined),-7.8,29,
COc1ccc(C2=NN(CCCCn3ccnc3)C(=O)C3CCCCC23)cc1OC (centres undefined),-8,39,
C=CCN1N=C(c2ccc(OC)c(OC)c2)C2CCCCC2C1=O (centres undefined),-7.6,,
COc1ccc(C2=NN(C3CCCC3)C(=O)C3CCCCC23)cc1OC (centres undefined),-8.4,,
COc1ccc(C2=NN(C(C)C)C(=O)C3CC=CCC23)cc1OC (centres undefined),-8.9,15,
COc1ccc(C2=NN(Cc3ccccn3)C(=O)C3CCCCC23)cc1OC (centres undefined),-7.6,,
COc1ccc(C2=NN(C(C)(C)C)C(=O)C3CCCCC23)cc1OC (centres undefined),-7.9,,
COc1ccc(CN2N=C(c3ccc(OC)c(OC)c3)C3CCCCC3C2=O)cc1 (centres undefined),-8.2,13,
COc1ccc(C2=NN(CCCCCCN(C)C)C(=O)C3CCCCC23)cc1OC (centres undefined),-7,,
COc1ccc(C2=NN(CCCCCCN)C(=O)C3CCCCC23)cc1OC (centres undefined),-7.1,,
COc1cccc(CN2N=C(c3ccc(OC)c(OC)c3)C3CCCCC3C2=O)c1 (centres undefined),-8.5,8,
COc1ccc(C2=NN(C3CCCCCC3)C(=O)C3CC=CCC23)c2c1OC1(CCCC1)C2 (centres undefined),,49,
